# Reference: article PMC4349556 (Journal of pharmaceutical sciences, 2014)
# Tests used:
# [1] = Drug incorporation efficiency into lipid-drug nanoparticles; format: physicochemical; conditions: for Drug incorporation (% total): anti-HIV drug combination LNPs (ATV+RTV+TFV) used in primates, preclinical scale; for Incorporation efficiency (%): DSPC:DSPE-mPEG2000 8:2, mean ± SD of 4
# Summary of the method: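 Film rehydrated in 0.9% NaCl with 20 mM sodium bicarbonate (pH 7.4) at 60°C for 2 h, then sonicated or homogenized. 50 μL aliquot dialyzed (MWCO 6,000-8,000) against 1,000 mL pH 7.4 buffer; drug quantified by HPLC/MS/MS. Efficiency = incorporated/total loaded ×100%.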
# [2] = Plasma time course of anti-HIV drug combination lipid nanoparticles in primates; conditions: male, Macaca nemestrina (macaque), in vivo, sc
# [3] = 12 HIV infected patients, prospective clinical study; cited from earlier work
# [4] = DPH fluorescence anisotropy: membrane fluidity and phase transition temperature; format: physicochemical; conditions: lipid-to-drug molar ratio 8:1
# [5] = Hydration of drug in buffer in the absence of lipids; format: physicochemical; conditions: after solvent removal and hydration in buffer
Drug incorporation (% total) [1],AUC fraction (% total) 8-168 h [2],Incorporation efficiency (%) ([1]; lipid : drug 5 : 1 (mol/mol)),Incorporation efficiency (%) ([1]; lipid : drug 8 : 1 (mol/mol)),Incorporation efficiency (%) ([1]; lipid : drug 20 : 1 (mol/mol)),"Incorporation efficiency ([1]; range over lipid-to-drug molar ratios 5:1, 8:1 and 20:1)",Compound,Lymph node intracellular drug levels lower than those in blood [3],Effect on DPH polarization / membrane order versus drug-free lipid control [4],Behaviour in the absence of lipids in the mixture [5],Reduction of Tc versus control LNPs [4]
6.1 ± 0.8%,97.4%,–,–,–,–,"C[C@H](Cn1cnc2c(N)ncnc21)OCP(=O)(O)O [Tenofovir (TFV), tenofovir]",–,–,–,–
85.5 ± 8.2%,95.3%,96.5 ± 2.6%,96.2 ± 3.8%,97.4 ± 1.8%,96.2-97.4%,"COC(=O)N[C@H](C(=O)N[C@@H](Cc1ccccc1)[C@@H](O)CN(Cc1ccc(-c2ccccn2)cc1)NC(=O)[C@@H](NC(=O)OC)C(C)(C)C)C(C)(C)C [Atazanavir (ATV), Atazanavir]",≤ 99%,less influence on the membrane order,formed precipitates,–
–,80.4%,–,–,–,–,"CC(C)c1nc(CN(C)C(=O)N[C@H](C(=O)N[C@@H](Cc2ccccc2)C[C@H](O)[C@H](Cc2ccccc2)NC(=O)OCc2cncs2)C(C)C)cs1 [Ritonavir (RTV), ritonavir]",–,–,–,–
–,–,–,–,–,–,"CC(C)CN(C[C@@H](O)[C@H](Cc1ccccc1)NC(=O)O[C@H]1CO[C@H]2OCC[C@H]21)S(=O)(=O)c1ccc(N)cc1 [Darunavir (DRV), Darunavir]",–,decreased the polarization of DPH,formed precipitates,1.6 °C
